One experiment deals with HCT-116. Nature of the experiment: Cytotoxicity against human HCT116 cells assessed as growth inhibition after 5 days by hemocytometry. It counts as cell-based. In short, it runs like this: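 HCT-116 cells were seeded at 5 × 10^4 cells/T25 flask in serum medium with 1% penicillin–streptomycin and 1% glutamine, at 37 °C and 5% CO2. Compound at various concentrations was added on day 3, followed by 120 h incubation. Cells were trypsinized, washed and resuspended in HBSS, then hemocytometer-counted. Counts were normalized to untreated control, and IC50 was derived by nonlinear regression.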

Experiment [1] can be described thus: Antifungal activity against Colletotrichum falcatum assessed as inhibition of mycelial growth at 100 ug/disc incubated for 10 to 15 days at 25 degC. It counts as functional. In short, it runs like this: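 Four C. falcatum strains from local sugar cane varieties (BF166, C01148, CP77400, SPF234) on potato dextrose agar; mycelial plug at plate centre, compound-loaded air-dried filter discs (25–200 μg, in methanol, chloroform or DMSO) placed 2 cm away; 10–15 days at 25 °C; zone of mycelial inhibition around disc; solvent discs as negative controls; three repeats in duplicate.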

The subject of the next experiment is Bacillus cereus. The experiment is described as follows: Antibacterial activity against Bacillus cereus assessed as inhibition of visible bacterial growth after 24 hrs. It counts as functional. In short, it runs like this:
(§1)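 Broth microdilution MIC using 2-fold serial dilutions. A. crystallopoietes DSM 20117 was grown in tryptic soy broth, and B. cereus in half-concentrated Mueller–Hinton broth. Final inoculum was 10^5 CFU per well. After 24 h at 37 °C, the MIC was read as the lowest concentration with no visible growth. Values are means of three independent determinations.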

For experiment [2], the system named is Arthrobacter crystallopoietes. The experiment is described as follows: Antibacterial activity against Arthrobacter crystallopoietes DSM 20117 assessed as inhibition of visible bacterial growth after 24 hrs. It counts as functional. The note with it: Crystallibacter crystallopoietes. In outline:
as §1

The test system of a further experiment is H125. Nature of the experiment: Solid tumor cytotoxicity against human H125 cells assessed as inhibition of cell colony formation by disc diffusion soft-agar colony formation assay. It counts as functional, cell-based. In short, it runs like this: (§2)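 Cells plated in soft agar; compound dissolved in 250 μL DMSO, 15 μL applied to a cellulose disc on the plate; after incubation, colony-inhibition zone measured from disc edge to colony growth in zone units (200 zu = 6 mm); solid-tumour selectivity judged as ≥250 zu difference versus leukemia or normal CFU-GM cells.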
For orientation: A growth-free zone around the sample is the usual read-out of agar diffusion tests.

The subject of a further experiment is MCF7. Nature of the experiment: Solid tumor cytotoxicity against human MCF7 cells assessed as inhibition of cell colony formation by disc diffusion soft-agar colony formation assay. It counts as functional, cell-based. In outline: as §2
Another experiment deals with LNCaP. Nature of the experiment: Solid tumor cytotoxicity against human LNCAP cells assessed as inhibition of cell colony formation by disc diffusion soft-agar colony formation assay. It counts as functional, cell-based. In short, it runs like this: as §2
Experiment [3] has as its system Mycobacterium tuberculosis. The experiment is described as follows: Antituberculosis activity against Mycobacterium tuberculosis H37Rv […] incubated for 7 days by Alamar blue assay. It counts as functional. In short, it runs like this:
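Virulent H37Rv (ATCC 27294) in 96-well plate; compounds from 10 mg/mL DMSO stock, 2-fold dilutions from top 100 μg/mL (1% v/v DMSO final); 7 days at 37 °C; growth by Alamar Blue fluorescence; MIC = lowest concentration giving ≥90% fluorescence inhibition versus untreated bacteria; rifampicin and isoniazid positive controls, 1% DMSO negative control.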
(In general: Resazurin is reduced to fluorescent resorufin, in cell work by metabolically active cells.)

Converted amounts (≈) assume the structure as drawn. The source made the active and inactive calls. The rule behind the calls is not given here.

As for `Oc1ccc2nc3ccc(O)cc3nc2c1`, the IC50 (commonly the concentration that inhibits the measured activity by half) in the experiment with HCT-116 (hct-116) is listed as “Non-toxic”. Moreover, the “inhibition zone (IZ)” value in experiment [1] is “inactive”. The MIC – broadly, the lowest concentration that inhibits growth of the organism – with Bacillus cereus came to 25 µg/mL (≈ 118 µM); in experiment [2] (DSM 20117, 24 h) it was 25 µg/mL (≈ 118 µM).
With `O=C(O)c1cccc2nc3ccccc3nc12` [PHENAZINE-1-CARBOXYLIC ACID], in the experiment with HCT-116 (Homo sapiens, HCT-116, 120 h, read-out: IC50), the IC50 is 15.6 µM. The “inhibition zone (IZ)” value in the experiment on H125, in the experiment with MCF7 and with LNCaP was “Active” throughout. Further, the inhibition zone (IZ) in experiment [1] stood at 2 mm. Further, the MIC90 (usually the lowest concentration that inhibits either 90% of growth or 90% of the strains tested, depending on the study) in experiment [3] (H37Rv ATCC 27292, 168 h) is 32.9 µg/mL (≈ 147 µM).
In the case of `Oc1ccc2nc3ccccc3nc2c1`, the IC50 result in the experiment with HCT-116 (hct-116) was “Non-toxic”. Moreover, the “inhibition zone (IZ)” value (in the experiment with H125; with MCF7; in experiment [1]; in the experiment with LNCaP) was “inactive” throughout. Also, the MIC result (with Bacillus cereus; in experiment [2]) was “inactive” throughout. Moreover, the MIC90 result in experiment [3] is “inactive”.
With `COC(=O)CCCCCc1ccccc1/C=C/C(C)=O` [LAHORENOIC ACID B], the IC50 entry in the experiment on HCT-116 (hct-116) is reported as “Non-toxic”. The compound further registered an MIC90 in experiment [3] (H37Rv ATCC 27292, 168 h) of 49.5 µg/mL (≈ 180 µM).
